An excerpt weighted towards active compounds, which were near 3% of everything screened.
TAAR1 antagonist = human TAAR1 antagonism; CHO RD-HGA16 TAAR1, Fluo-8 calcium fluorescence, antagonist; inhibition, % at 3 µM; hit rate 1.5% among 360,000; AID 624466;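 active = inhibition above a per-plate cutoff, the mean inhibition of test compounds on that plate plus 3 SD, cut at about 49% in these data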;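 note: 0% = DMSO plus EC80 beta-PEA response and 100% = DMSO alone without agonist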
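Assay system: RD-HGA16 CHO cells with stable hTAAR1 and Gα16 / Reagent: EC80 β-phenethylamine stimulus / Doses: 3 µM, single point / Timing: dye loading 75 min at 37 °C, then 30 min room temperature / Measured by: Fluo-8 intracellular calcium dye fluorescence, real-time kinetic reads / Controls: vehicle wells and EC80 agonist wells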
CHRM4 agonist = CHRM4 agonism in calcium assay. hit rate 0.14% among 360,000. activation, % at 3 µM. CHO-K1 hM4/Gqi5, Fluo-8 calcium fluorescence; vehicle 0%, full acetylcholine response 100%. P08173;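 active = activation above the run mean over all test wells plus 3 SD, cut at about 32% in these data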;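 note: peak over basal fluorescence ratio per well then scaled between controls; 0% = DMSO wells and 100% = acetylcholine at EC100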
Target sequence (P08173 whole entry, looked up): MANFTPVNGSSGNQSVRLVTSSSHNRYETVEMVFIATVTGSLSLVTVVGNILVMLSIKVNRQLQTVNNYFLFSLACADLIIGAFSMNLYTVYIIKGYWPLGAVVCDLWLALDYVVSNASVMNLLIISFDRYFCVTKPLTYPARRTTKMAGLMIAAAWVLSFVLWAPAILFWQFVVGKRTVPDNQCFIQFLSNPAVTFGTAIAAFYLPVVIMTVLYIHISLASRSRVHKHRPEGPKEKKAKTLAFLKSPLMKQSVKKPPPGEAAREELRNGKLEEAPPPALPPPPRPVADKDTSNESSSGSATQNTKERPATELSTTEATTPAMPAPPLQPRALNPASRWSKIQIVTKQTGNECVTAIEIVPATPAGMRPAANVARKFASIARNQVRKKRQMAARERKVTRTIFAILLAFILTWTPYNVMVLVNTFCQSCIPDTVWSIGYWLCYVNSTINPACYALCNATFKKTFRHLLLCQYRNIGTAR
TAAR1 agonist = agonists of human TAAR1. Q96RJ0. activation, % at 3 µM. hit rate 0.99% among 360,000. AID 624467. CHO RD-HGA16 TAAR1, Fluo-8 calcium fluorescence; vehicle wells 0%, saturating PEA agonist 100%;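 active = activation above the mean activation of all test compounds in the run plus 3 SD, cut at about 38% in these data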
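test system = CHO RD-HGA16 cells carrying human TAAR1 plus Gα16 | schedule = 17-24 h seeding, 75 min 37 °C dye, 30 min RT | compound dosing = 3 µM single concentration | control set = DMSO and PEA EC100 | replicates = n 1 | signal = Fluo-8 fluorescence, 5 s baseline then 140 s kinetic read | measure = percent activation vs PEA EC100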
M4 PAM = CHRM4 positive allosteric modulation; P08173; CHO-K1 hM4/Gqi5, Fluo-8 calcium fluorescence, ACh EC20; 0% = ACh EC20, 100% = maximal ACh; activation, % at 3 µM; hit rate 0.4% among 360,000; AID 624126;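 active = activation above its plate's cutoff, the mean activation of sample wells plus 3 SD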
CHRM4 antagonist = CHRM4 antagonism in calcium assay; P08173; CHO-hM4 cells, ACh EC80, Fluo-8 calcium fluorescence; inhibition, % at 3 µM; hit rate 0.73% among 360,000; AID 624125;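 active = inhibition above its plate's cutoff, the mean inhibition of sample wells plus 3 SD, cut at about 27% in these data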;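 note: 0% = acetylcholine EC80 with DMSO and 100% = DMSO without agonist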
nonsel antag count = nonselective antagonism, TAAR1 counter-screen. hit rate 77% among 2,400. inhibition, % at 3 µM. AID 651780. shares compounds with TAAR1 antagonist. counterscreen cell line, calcium fluorescence, antagonist mode; in the data active = inhibition above about 22%;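 note: CHO-Ga16 host cells stimulated with ATP at an EC80 level; 0% = agonist EC80 plus vehicle and 100% = vehicle without agonist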
TAAR1 ant conf = human TAAR1 antagonism, confirmed | shares compounds with TAAR1 antagonist | TAAR1-expressing cells, fluorescence antagonist read-out | inhibition, % at 3 µM | hit rate 40% among 2,400 | AID 651785; in the data active = inhibition above about 49%;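 note: CHO-Ga16 host cells challenged with agonist PEA near its EC80; 0% = agonist at EC80 plus vehicle and 100% = vehicle with no agonist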
Ga16 ag counter = counter-screen for TAAR1 antagonists: nonselective Ga16 agonists; shares compounds with TAAR1 antagonist; Ga16-expressing cells, calcium fluorescence, agonist counterscreen; activation, % at 3 µM; hit rate 18% among 2,400; in the data active = activation above about 12%;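 note: 0% = vehicle wells and 100% = saturating stimulus response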
TAAR1 ag counter = activates human TAAR1 in antagonist counter-screen; shares compounds with TAAR1 antagonist; hTAAR1 cell line, fluorescence activation, agonist mode; activation, % at 3 µM; hit rate 2% among 2,400; AID 651955; in the data active = activation above about 37%;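 note: CHO cells stably expressing TAAR1 with calcium dye readout; 0% = DMSO vehicle and 100% = full agonist response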
* hit, by the source's call; . = not tested or not shown.

SMILES	TAAR1 antagonist	CHRM4 agonist	TAAR1 agonist	M4 PAM	CHRM4 antagonist	nonsel antag count	TAAR1 ant conf	Ga16 ag counter	TAAR1 ag counter
COc1ccccc1N(C)S(=O)(=O)c1ccc(C(=O)NCc2ccc3c(c2)OCO3)cc1	67*	18	18	-16	10	31*	53*	11	12
CCOc1cc(NC(=S)NC)c(OCC)cc1NC(=O)c1cccs1	54*	0	11	-6	10	4	6	0	1
COc1cccc(CN2CCN(C(=O)c3cc(-c4ccncc4)nc4ccc(C)cc34)CC2)c1	77*	20	14	-9	10	24*	46	9	10
C=CCN=C1NC(c2ccc(Cl)cc2)C(C(=O)OC)=C(C)N1C (stereo unspecified)	-12	.	0	.	.	.	.	.	.
Cn1cnc2ncnn2c1=S	-19	0	2	3	-8	.	.	.	.
CCOC(=O)/C(C#N)=C(C)/C=C1\Sc2ccccc2N1CC	56*	1	2	13	-12	22*	24	18*	16
O=C1CCCc2c1cc(C(=O)Nc1ccc(Br)cn1)c(=O)n2-c1ccccc1	106*	1	11	-2	-1	1	-3	2	-1
Cc1c(NC(=O)C(C)c2ccc(CC(C)C)cc2)c(=O)n(-c2ccccc2)n1C (stereo unspecified)	-3	-1	3	4	10	.	.	.	.
COc1ccc(C(=O)c2cnc3ccccc3c2-c2ccccc2)cc1	57*	4	11	-9	5	21	44	4	0
CC(=O)Nc1cccc(C(=O)/C=C/c2ccc(/C=C/C(=O)c3cccc(NC(C)=O)c3)cc2)c1	29	.	8	.	.	.	.	.	.
Nc1[nH]c(C(=O)c2ccc(Br)cc2)c(-c2ccc(Br)cc2)c1C(=O)NCc1cccc2ccccc12	-21	.	2	.	.	.	.	.	.
O=C(Nc1ccn(Cc2c(F)c(F)c(F)c(F)c2F)n1)c1ccc(COc2ccccc2Cl)cc1	39	0	11	-4	4	.	.	.	.
O=C(Cc1cn(Cc2cccc(Cl)c2)c2ccccc12)N1CCCCCC1	5	-3	1	-4	-3	.	.	.	.
CCOC(=O)C(=O)Nc1ccc(OCc2ccccc2)cc1	17	7	1	-4	-3	.	.	.	.
CCN(c1ccccc1)S(=O)(=O)c1ccc(NC(=S)NC(=O)c2ccc(Br)o2)cc1	64*	1	8	3	-12	33*	40	8	0
O=C(NCCN1CCOCC1)c1ccc(=O)n(Cc2ccc(Cl)cc2)c1	105*	0	7	9	3	12	15	0	-2
COCCCn1cc(CN2CC(N3CCN(Cc4ccccc4F)CC3)CS2(=O)=O)nn1 (stereo unspecified)	-24	0	5	2	4	.	.	.	.
CC1(C(=O)OCC(=O)Nc2ccc(C(N)=O)cc2)CC1(Cl)Cl (stereo unspecified)	-17	0	2	8	-12	.	.	.	.
COc1ccc(NC(=O)CS(=O)CC(=O)NCC2OCCc3ccccc32)cc1 (stereo unspecified)	-14	1	10	-2	-8	.	.	.	.
O=C(Nc1cccc(Cl)c1)c1ccccc1	0	3	4	4	-11	.	.	.	.
O=C(Cn1cc(COc2ccc3ccccc3c2)nn1)NS(=O)(=O)c1cccc(OC(F)F)c1	10	0	0	5	-8	.	.	.	.
Cc1c(C(=O)N2CCN(c3ccc(F)cc3)CC2)sc2ncnc(N3CCN(c4ccccn4)CC3)c12	70*	21	10	-16	16	29*	47	9	8
O=C1C(NS(=O)(=O)c2cccs2)=C(N2CCN(Cc3ccccc3)CC2)C(=O)c2ccccc21	71*	17	9	-20	23	30*	49*	6	4
COC(=O)[C@]12CCCCC=C1N(Cc1cccc3ccccc13)C(=O)[C@H](CC(=O)N1CCCCC1)C2	62*	19	8	-11	10	22*	42	7	10
COc1cccc(C=Cc2nccc3ccccc23)c1OC	7	4	-2	-10	-6	.	.	.	.
SMILES	TAAR1 antagonist	CHRM4 agonist	TAAR1 agonist	M4 PAM	CHRM4 antagonist	nonsel antag count	TAAR1 ant conf	Ga16 ag counter	TAAR1 ag counter
CC(=O)Nc1cncc(-c2cccc(S(C)(=O)=O)c2)n1	-2	0	0	-2	8	.	.	.	.
NS(=O)(=O)c1ccc(CCNC(=O)c2cc(-c3cccs3)nc3ccccc23)cc1	65*	17	18	-15	16	35*	57*	12*	10
COc1ccc(N(CC(=O)N/N=C/c2cc(Br)c(C)o2)S(=O)(=O)c2ccc(NC(C)=O)cc2)cc1	7	1	3	-7	-4	.	.	.	.
Cc1ccc(C)c(S(=O)(=O)N2CCCC2CNC(=O)C(=O)NCCc2ccccc2)c1 (stereo unspecified)	69*	25	20	-8	8	31*	47	11	35
Cc1c(C(=O)N2CCN(c3ccccc3F)CC2)oc2c1C(=O)CC(C)(C)C2	48	15	4	-5	5	.	.	.	.
O=c1[nH][nH]c(C(F)(F)F)c1C=NCc1cccc(Cl)c1	11	1	43*	1	2	.	.	.	.
O=C(CCN1C(=O)C2C3C=CC(C3)C2C1=O)NCCc1ccccc1 (stereo unspecified)	52*	0	12	4	-3	8	52*	5	17
CC(=O)OC[C@@H]1CN(Cc2cccc(C(F)(F)F)c2)C[C@H](n2cnc3c(N4CCOCC4)ncnc32)O1	-14	2	-1	5	-18	.	.	.	.
O=C(Nc1ccc(Cc2ccncc2)cc1)c1ccc(N2CCOCC2)c([N+](=O)[O-])c1	95*	11	30	-11	5	33*	52*	14*	16
COc1ccc2c(c1OC)C(=O)N1c3ccccc3C(=O)N(c3ccc(F)cc3)C21 (stereo unspecified)	82*	17	19	-15	21	28*	49*	8	11
COC(=O)c1ccc(NC(=O)Nc2ccc(F)cc2F)cc1	-2	10	17	-10	-4	.	.	.	.
COc1ccc2cc(CN(CC3CCCO3)S(=O)(=O)c3ccccc3)c(=O)[nH]c2c1 (stereo unspecified)	3	14	19	7	-7	.	.	.	.
Oc1ccccc1Oc1ncc(Br)c(Cl)n1	-10	-1	0	5	-1	.	.	.	.
CCOc1ccc(-c2ccc(/C=C3/C(=N)N4C(C)=CSC4=NC3=O)o2)c([N+](=O)[O-])c1	59*	12	12	-7	-6	38*	50*	9	3
